The source of these data is ChEMBL document CHEMBL1142195, “A novel nonnucleoside analogue that inhibits human immunodeficiency virus type 1 isolates resistant to current nonnucleoside reverse transcriptase inhibitors” (Antimicrob Agents Chemother, 2007).

Active and inactive are the calls of the source. No cut-off for these calls is given here.

A short description of series [1]: Cmax in dog at 10 mg/kg, iv. It is filed as ADME, organism-based, Canis lupus familiaris. The arrangement: dose 10 mg/kg, route intravenous. The following applies: in vivo.
For series [2], the system named is Human immunodeficiency virus 1. The experiment in a line: Antiviral activity against HIV1 isolate with RT K103N-L100I mutation. It is filed as functional, organism-based. The essentials: (§1)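 VSV-G-pseudotyped pNL4-3.Luc.R−E− molecular clones carrying the RT mutations, single-round infection of HeLa-JC53 cells (15,000/well) at MOI 0.03. Compounds serially diluted 1:4 in DMSO then in phenol red-free DMEM with 2% FBS, final DMSO 0.2%. Incubated 48 h at 37°C, 5% CO2. Luciferase read-out by chemiluminescence gives the EC50. Fold change is relative to wt virus, mean of two tests.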

A short description of series [3]: Bioavailability in dog at 20 mg/kg, po. Format: ADME, organism-based, Canis lupus familiaris. The note with it: in vivo. The essentials: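 Dogs given 10 mg/kg i.v. or 20 mg/kg p.o., n = 3 per time point. Plasma sampled predose through 24 h. Bioavailability = (oral AUC0-∞/intravenous AUC0-∞) × 100.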
Series [4] concerns Human immunodeficiency virus 1. In words: Antiviral activity against HIV1 isolate with RT K103N-V108I-P225H mutation. Format: functional, organism-based. The essentials: as §1
Series [5] has as its target T1, DNA polymerase alpha catalytic subunit (Homo sapiens) (UniProt P09884).
T1 sequence (whole entry): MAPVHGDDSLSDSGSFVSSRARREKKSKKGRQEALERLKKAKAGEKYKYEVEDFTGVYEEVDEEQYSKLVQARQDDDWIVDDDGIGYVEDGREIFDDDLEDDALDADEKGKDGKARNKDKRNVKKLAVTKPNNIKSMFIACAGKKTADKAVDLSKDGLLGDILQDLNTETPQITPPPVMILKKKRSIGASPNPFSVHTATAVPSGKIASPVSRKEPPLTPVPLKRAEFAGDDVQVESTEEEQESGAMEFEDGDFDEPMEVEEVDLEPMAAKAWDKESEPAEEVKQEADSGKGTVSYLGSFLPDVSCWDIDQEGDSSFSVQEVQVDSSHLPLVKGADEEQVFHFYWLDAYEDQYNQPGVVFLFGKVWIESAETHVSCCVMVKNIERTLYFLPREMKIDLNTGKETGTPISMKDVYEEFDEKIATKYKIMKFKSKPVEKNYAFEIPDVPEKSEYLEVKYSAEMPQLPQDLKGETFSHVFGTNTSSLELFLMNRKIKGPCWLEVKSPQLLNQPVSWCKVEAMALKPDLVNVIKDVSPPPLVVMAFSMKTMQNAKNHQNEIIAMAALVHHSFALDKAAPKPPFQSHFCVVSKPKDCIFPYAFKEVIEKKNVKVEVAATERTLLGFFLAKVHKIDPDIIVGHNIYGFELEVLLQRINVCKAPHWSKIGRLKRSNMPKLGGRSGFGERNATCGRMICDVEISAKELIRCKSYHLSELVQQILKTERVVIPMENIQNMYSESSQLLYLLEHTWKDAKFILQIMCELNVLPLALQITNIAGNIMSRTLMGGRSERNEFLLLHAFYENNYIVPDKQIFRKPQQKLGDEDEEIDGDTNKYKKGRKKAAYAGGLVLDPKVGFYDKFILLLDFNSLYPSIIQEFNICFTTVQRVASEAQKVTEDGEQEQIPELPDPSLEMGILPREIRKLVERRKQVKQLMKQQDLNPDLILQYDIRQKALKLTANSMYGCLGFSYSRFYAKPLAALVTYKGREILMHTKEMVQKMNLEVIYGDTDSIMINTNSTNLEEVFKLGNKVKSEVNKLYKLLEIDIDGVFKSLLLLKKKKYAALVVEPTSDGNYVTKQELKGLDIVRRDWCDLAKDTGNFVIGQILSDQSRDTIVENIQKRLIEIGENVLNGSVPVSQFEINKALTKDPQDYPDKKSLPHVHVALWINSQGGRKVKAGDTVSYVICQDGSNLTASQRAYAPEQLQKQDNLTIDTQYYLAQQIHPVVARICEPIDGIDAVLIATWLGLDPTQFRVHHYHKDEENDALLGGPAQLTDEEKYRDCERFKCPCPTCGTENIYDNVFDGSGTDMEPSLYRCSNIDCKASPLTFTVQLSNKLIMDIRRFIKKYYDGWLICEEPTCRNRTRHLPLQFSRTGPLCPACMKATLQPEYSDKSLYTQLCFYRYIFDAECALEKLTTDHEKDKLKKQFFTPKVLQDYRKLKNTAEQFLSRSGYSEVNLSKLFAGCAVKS
In words: Inhibition of human DNA polymerase alpha upto 45 uM.

The test system of series [6] is Human immunodeficiency virus 1. In words: Antiviral activity against wild type HIV1. It is filed as functional, organism-based.
For series [7], the system named is Human immunodeficiency virus 1. The experiment in a line: Antiviral activity against HIV1 isolate with RT V106I, D123G, Y181C, F227L mutation in Hela-JC-53 cells. Format: functional.
The test system of series [8] is Human immunodeficiency virus 1. In words: Antiviral activity against HIV1 isolate with RT V106I, Y181C mutation in Hela-JC-53 cells. Format: functional.
Series [9] deals with Human immunodeficiency virus 1. In words: Antiviral activity against HIV1 isolate with RT Y188L mutation. Format: functional, organism-based. The essentials: as §1
Series [10] has as its system Human immunodeficiency virus 1. The experiment in a line: Antiviral activity against HIV1 isolate with RT V106I, Y181C, F227L mutation in Hela-JC-53 cells. Format: functional.
Series [11] in a line: Half life in dog at 20 mg/kg, po. It is filed as ADME, organism-based, Canis lupus familiaris. The arrangement: dose 20 mg/kg, route oral. The note with it: in vivo.
The test system of series [12] is Human immunodeficiency virus 1. In words: Antiviral activity against HIV1 isolate with RT K103N-F227L mutation. Format: functional, organism-based. The procedure, abridged:
as §1

In series [13] the test system is Human immunodeficiency virus 1. In words: Antiviral activity against wild type HIV1 NL4-3 in Hela-JC53 cells in the presence of 50% human serum after 48 hrs. It is filed as functional, organism-based. The note with it: Human immunodeficiency virus 1, NL4-3, Hela-JC53, 48 h. The procedure, abridged: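 HeLa-JC53 cells (1.5 × 10^4) infected with VSV-G-pseudotyped NL4-3.Luci.R−E− reporter virus at MOI 0.03, with 1:4 serial compound dilutions. Heat-inactivated human serum added to final 0–50% on a basal 2% FBS medium. Incubated 48 h at 37°C in 5% CO2. Luciferase read-out; EC50 by nonlinear regression.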

For series [14], the system named is Human immunodeficiency virus 1. In words: Antiviral activity against HIV1 isolate with RT K101E mutant. It is filed as functional, organism-based. The procedure, abridged:
as §1

The subject of series [15] is Human immunodeficiency virus 1. In words: Antiviral activity against HIV1 NL4-3 with Y188L mutation in Hela-JC53 cells in the presence of 40% human serum after 48 hrs. Format: functional, organism-based. The following applies: Human immunodeficiency virus 1, NL4-3, Hela-JC53, 48 h. The essentials:
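VSV-G-pseudotyped Y188L NL4-3.Luci.R−E− virus (MOI 0.03) infecting HeLa-JC53 cells (1.5 × 10^4) in phenol red-free DMEM with 2% FBS. Serially diluted compound was added, then heat-inactivated human serum at final 0, 5, 10, 20, 30, 40 or 50%. Cultures ran 48 h at 37°C in 5% CO2, read by Bright-Glo luciferase chemiluminescence. EC50 was taken by nonlinear regression.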

Series [16] has as its system Human immunodeficiency virus 1. The experiment in a line: Antiviral activity against HIV1 isolate with RT 103N, 238N mutation relative to wild type. It is filed as functional. The essentials:
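Mutant RT clones built in pNL4-3.Luc.R−E− reporter, VSV-G-pseudotyped, single-round infection of HeLa-JC53 cells (15,000/well, MOI 0.03) with 1:4 serial compound dilutions in DMEM (phenol red-free), 2% FBS, 0.2% final DMSO; 48 h at 37°C, 5% CO2; luciferase chemiluminescence read-out. Fold change in EC50 relative to wild-type virus; mean of two tests.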

One may read the Cmax as the maximum level reached in the sampled fluid or tissue. As a reminder, the EC50 is the midpoint of the concentration-response curve. As usually defined, the bioavailability is the share of a dose that reaches the circulation, judged against a reference dose that is usually intravenous. Low readings indicate little systemic uptake, high ones much systemic uptake. As usually defined, the half-life is the time in which the quantity being followed falls by half. The low end stands for rapid decline, the high end for slow decline. With `NS(=O)(=O)c1ccc(NC(=O)CSc2nnc(Br)n2-c2ccc(C3CC3)c3ccccc23)c(Cl)c1`, the peak level in series [1] (Cmax) was 4420 ng/mL. The EC50 was 0.05 nM in series [2]; 0.15 nM in series [4]; 0.14 nM in series [6]; 0.81 nM in series [9]; 0.08 nM in series [12]; 13 nM in [13]. Moreover, the figures for the concentration giving a half-maximal response (EC50) in [14] and in [15] were 0.26 nM and 54 nM, respectively. This compound displayed a bioavailability in series [3] of 47.1%. In addition, the outcome in series [5] was inactive. For the same compound, the Fold change came out at 9.1 in series [7], 5.4 in series [8] and 18.7 in [10]. This compound showed a half-life in series [11] of 3.36 h.

With `Cc1ccnc2c1NC(=O)c1cccnc1N2C1CC1` [NEVIRAPINE], the Fold change in [16] was >100.
